In brackets after ≈: the same amount, converted by molar mass.
Columns and labels:
[1] = system: Candida; assay: Antifungal activity against Candida mycoderma after 24 hrs by twofold broth dilution method; format: functional
Summary of the method: (§1)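 MIC by NCCLS-recommended twofold broth microdilution, run in triplicate. Strains: B. subtilis ATCC6633, E. coli DH52, M. luteus ATCC4698, P. vulgaris ATCC6896, S. dysenteriae, S. aureus ATCC25923, MRSA N315, C. albicans ATCC76615, C. mycoderma. References were chloromycin, norfloxacin and berberine for bacteria, and fluconazole for fungi.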

[2] = system: Proteus vulgaris; assay: Antibacterial activity against Proteus vulgaris after 24 hrs by twofold broth dilution method; format: functional; summary of the method: as §1
[3] = system: Candida albicans; assay: Antifungal activity against Candida albicans after 24 hrs by twofold broth dilution method; format: functional; summary of the method: as §1
[4] = system: Pseudomonas aeruginosa; assay: Antibacterial activity against Pseudomonas aeruginosa after 24 hrs by twofold broth dilution method; format: functional
Summary of the method: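 Twofold broth dilution in 96-well microplates following NCCLS guidance; MIC read as the endpoint; tests run in triplicate.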

[5] = system: Shigella dysenteriae; assay: Antibacterial activity against Shigella dysenteriae after 24 hrs by twofold broth dilution method; format: functional; summary of the method: as §1
[6] = system: Escherichia coli; assay: Antibacterial activity against Escherichia coli DH52 after 24 hrs by twofold broth dilution method; format: functional; settings: DH52, 24 h; summary of the method: as §1
[7] = system: Micrococcus luteus; assay: Antibacterial activity against Micrococcus luteus ATCC 4698 after 24 hrs by twofold broth dilution method; format: functional; settings: ATCC 4698, 24 h; summary of the method: as §1
[8] = system: Bacillus subtilis; assay: Antibacterial activity against Bacillus subtilis after 24 hrs by twofold broth dilution method; format: functional; summary of the method: as §1
[9] = system: Staphylococcus aureus; assay: Antibacterial activity against Staphylococcus aureus ATCC 25923 after 24 hrs by twofold broth dilution method; format: functional; settings: ATCC 25923, 24 h; summary of the method: as §1
[10] = system: Staphylococcus aureus; assay: Antibacterial activity against methicillin-resistant Staphylococcus aureus N315 after 24 hrs by twofold broth dilution method; format: functional; settings: N315, 24 h; summary of the method: as §1
[11] = Stability of the compound at pH 6.5 to 8.5 after 30 mins by UV spectrophotometry; format: physicochemical; settings: buffer, pH 6.5, 0.5 h
Summary of the method: (§2)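 Stability followed by UV spectrometry across pH 6.5–8.5 and temperatures 30–80 °C.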

[12] = Stability of the compound at 30 to 80 degC after 30 mins by UV spectrophotometry; format: physicochemical; settings: 0.5 h; summary of the method: as §2
[13] = Solubility of the compound in phosphate buffer at pH 7.5 after 20 hrs by UV spectrophotometry; format: physicochemical
Summary of the method: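 Phosphate buffer pH 7.5 added to solid; suspension sonicated 10 min, then shaken at room temperature for 20 h and centrifuged. Supernatant concentration read by UV absorbance against a regression calibration curve (278 and 340 nm).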

[14] = Octanol-water partition coefficient, log P of the compound after 24 hrs by UV-Vis spectrophotometry; format: physicochemical

| Compound | MIC [1] [µg/mL] | MIC [2] [µg/mL] | MIC [3] [µg/mL] | MIC [4] [µg/mL] | MIC [5] [µg/mL] | MIC [6] [µg/mL] | MIC [7] [µg/mL] | MIC [8] [µg/mL] | MIC [9] [µg/mL] | MIC [10] [µg/mL] | Stability [11] | Stability [12] | solubility at 20 h [13] [µg/mL] | logP at 24 h [14] |
| --- | --- | --- | --- | --- | --- | --- | --- | --- | --- | --- | --- | --- | --- | --- |
| O=[N+]([O-])c1cncn1CCN(CCBr)Cc1ccccc1Cl | 32 (≈ 82.5 µM) | 16 (≈ 41.3 µM) | 8 (≈ 20.6 µM) | 16 (≈ 41.3 µM) | 16 (≈ 41.3 µM) | 8 (≈ 20.6 µM) | 64 (≈ 165 µM) | 8 (≈ 20.6 µM) | 8 (≈ 20.6 µM) | 16 (≈ 41.3 µM) | – | – | – | – |
| O=[N+]([O-])c1cncn1CCN(CCBr)Cc1ccc(F)cc1F | 4 (≈ 10.3 µM) | 16 (≈ 41.1 µM) | 16 (≈ 41.1 µM) | 8 (≈ 20.6 µM) | 8 (≈ 20.6 µM) | 32 (≈ 82.2 µM) | 16 (≈ 41.1 µM) | 64 (≈ 164 µM) | 32 (≈ 82.2 µM) | 32 (≈ 82.2 µM) | – | – | – | – |
| COc1ccc2cc3[n+](cc2c1OCCN(CCn1cnc([N+](=O)[O-])c1)Cc1ccc(F)cc1F)CCc1cc2c(cc1-3)OCO2.[Cl-] | 8 | 16 | 16 | 16 | 4 | 16 | 16 | 32 | 16 | 32 | Stable | Stable | 94 | 0.5 |
| O=[N+]([O-])c1cncn1CCN(CCBr)Cc1ccc(Cl)cc1 | 128 (≈ 330 µM) | 256 (≈ 660 µM) | 64 (≈ 165 µM) | 64 (≈ 165 µM) | 256 (≈ 660 µM) | 128 (≈ 330 µM) | 128 (≈ 330 µM) | 64 (≈ 165 µM) | 64 (≈ 165 µM) | 128 (≈ 330 µM) | – | – | – | – |
| NC1CCN(c2c(F)cc3c(=O)c(C(=O)O)cn(C4CC4)c3c2Cl)C1 (centres undefined) [CLINAFLOXACIN] | – | – | – | 16 (≈ 43.7 µM) | – | – | – | – | – | – | – | – | – | – |
| OC(Cn1cncn1)(Cn1cncn1)c1ccc(F)cc1F [FLUCONAZOLE] | 4 (≈ 13.1 µM) | – | 1 (≈ 3.27 µM) | – | – | – | – | – | – | – | – | – | – | – |
| O=[N+]([O-])c1cn(CCN(CCBr)Cc2cccc(Cl)c2)cn1 | 128 (≈ 330 µM) | 512 (≈ 1320 µM) | 128 (≈ 330 µM) | 64 (≈ 165 µM) | 256 (≈ 660 µM) | 128 (≈ 330 µM) | 64 (≈ 165 µM) | 64 (≈ 165 µM) | 64 (≈ 165 µM) | 128 (≈ 330 µM) | – | – | – | – |
| COc1ccc2cc3[n+](cc2c1OCCN(CCn1cncc1[N+](=O)[O-])Cc1ccc(Cl)c(Cl)c1)CCc1cc2c(cc1-3)OCO2.[Cl-] | 64 | 16 | 8 | 8 | 2 | 8 | 32 | 16 | 8 | 16 | Stable | Stable | 80.8 | 0.55 |
| Cc1ncc([N+](=O)[O-])n1CCN(CCBr)Cc1ccc(F)cc1F | 128 (≈ 317 µM) | 128 (≈ 317 µM) | 128 (≈ 317 µM) | 64 (≈ 159 µM) | 32 (≈ 79.4 µM) | 32 (≈ 79.4 µM) | 128 (≈ 317 µM) | 256 (≈ 635 µM) | 64 (≈ 159 µM) | 16 (≈ 39.7 µM) | – | – | – | – |
| O=[N+]([O-])c1cn(CCN(CCBr)Cc2ccc(F)cc2F)cn1 | 8 (≈ 20.6 µM) | 32 (≈ 82.2 µM) | 32 (≈ 82.2 µM) | 16 (≈ 41.1 µM) | 16 (≈ 41.1 µM) | 32 (≈ 82.2 µM) | 16 (≈ 41.1 µM) | 64 (≈ 164 µM) | 32 (≈ 82.2 µM) | 64 (≈ 164 µM) | – | – | – | – |
| CCn1cc(C(=O)O)c(=O)c2cc(F)c(N3CCNCC3)cc21 [NORFLOXACIN] | – | 8 (≈ 25.1 µM) | – | 16 (≈ 50.1 µM) | 4 (≈ 12.5 µM) | 16 (≈ 50.1 µM) | 2 (≈ 6.26 µM) | 1 (≈ 3.13 µM) | 0.5 (≈ 1.57 µM) | 8 (≈ 25.1 µM) | – | – | – | – |

From ChEMBL document CHEMBL2401717, “Synthesis and bioactive evaluation of novel hybrids of metronidazole and berberine as new type of antimicrobial agents and their transportation behavior by human serum albumin” (Bioorg Med Chem, 2013)
